# Test results from ChEMBL document CHEMBL2331170, “Synthesis and biological evaluation of novel pyranochalcone derivatives as a new class of microtubule stabilizing agents” (Eur J Med Chem, 2013).
# Active and inactive are the calls of the source. No cut-off for these calls is given here.
# What was measured:
# [1] = Cytotoxicity against human MCF7/ADR cells by MTT assay; format: functional, cell-based; conditions: NCI/ADR-RES
# HepG2 [2] = assay: Antitumor activity against human HepG2 cells xenografted in Balb/C mouse assessed as tumor growth inhibition rate at 5 mg/kg administered every 4 days for 3 weeks measured on day 20; format: functional; conditions: read-out: TGI
# Outline: (§1)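 HepG2 cells (5 × 10⁶/mouse) in HBSS implanted in the right flank of 5–6-week-old female Balb/C and athymic nude mice, six per group. Dosing began once tumors reached ~100 mm³: three weeks at 2.5, 5 or 10 mg/kg every two days, or Taxol 5 mg/kg every four days; controls got physiological saline. Tumor volume = π/6 × length × width². T/C (%) = treated/control tumor volume × 100. Inhibition = (1 − treated/control tumor weight) × 100.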
# [3] = Cytotoxicity against human ES2 cells by MTT assay; format: functional, cell-based; conditions: ES-2
# A2780 = assay: Cytotoxicity against taxol-resistant human A2780 cells by MTT assay; format: functional, cell-based
# NCI-H358 = assay: Cytotoxicity against human NCI-H358 cells by MTT assay; format: functional, cell-based
# MCF7 = assay: Cytotoxicity against human MCF7 cells by MTT assay; format: functional, cell-based
# [4] = Cytotoxicity against human SPC-A1 cells by MTT assay; format: functional, cell-based; conditions: SPCA1
# DU-145 = assay: Cytotoxicity against human DU145 cells by MTT assay; format: functional, cell-based
# Tubulin (Sus scrofa) [5] = biological target: T1, Tubulin (Sus scrofa) (UniProt P02554+P02550); assay: Stabilization of purified pig brain tubulin polymerization at 20 uM measured every 30 seconds by spectrophotometry
# Outline: (§2)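 It was pre-incubated 5 min with compound (5, 10, 20 μM), Taxol (5, 20 μM) or DMSO. GTP was added to 1 mM final to start assembly, followed as the rise in absorbance at 340 nm at 37 °C.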
# HT-29 = assay: Cytotoxicity against human HT-29 cells by MTT assay; format: functional, cell-based
# [6] = Cytotoxicity against human H460 cells by MTT assay; format: functional, cell-based; conditions: NCI-H460
# PC-3 = assay: Cytotoxicity against human PC3 cells by MTT assay; format: functional, cell-based
# HCT-8 = assay: Cytotoxicity against taxol-resistant human HCT8 cells by MTT assay; format: functional, cell-based
# Tubulin (Sus scrofa) [7] = biological target: T1, Tubulin (Sus scrofa); assay: Stabilization of purified pig brain tubulin polymerization at 5 uM measured every 30 seconds by spectrophotometry; outline: as §2
# HepG2 [8] = assay: Antitumor activity against human HepG2 cells xenografted in Balb/C mouse assessed as tumor volume T/C ratio at 5 mg/kg administered every 4 days for 3 weeks measured on day 20 relative to control
# SK-HEP1 = assay: Cytotoxicity against human SKHEP1 cells by MTT assay; format: functional, cell-based
# Bel-7402 = assay: Cytotoxicity against human Bel7402 cells by MTT assay; format: functional, cell-based
# [9] = Cytotoxicity against mouse C26 cells by MTT assay; format: functional, cell-based
# HCT-15 = assay: Cytotoxicity against human HCT15 cells by MTT assay; format: functional, cell-based
# SK-OV-3 = assay: Cytotoxicity against human SKOV3 cells by MTT assay; format: functional, cell-based
# [10] = Cytotoxicity against human A2780S cells by MTT assay; format: functional, cell-based; conditions: A2780
# HepG2 [11] = assay: Effect on microtubule network in human HepG2 cells assessed as multiple tubulin bundles without chromosomes aligned at the metaphase plate with more dispersion of the chromosomes at 1 uM after 24 hrs by propidium iodide-FITC-based staining method; format: cell-based
# Outline: (§3)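 HepG2 cells were treated with 1.0 μM for 24 h. They were washed in PBS, fixed in cold 4% PFA for 10 min and blocked for 1 h in 5% goat serum/0.3% Triton/PBS. Staining used monoclonal anti-α-tubulin overnight at 4 °C, then Alexa Fluor 488 anti-mouse IgG for 30 min at room temperature, with propidium iodide for DNA. Cells were imaged by fluorescence or confocal microscopy.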
# [12] = Cytotoxicity against human LO2 cells by MTT assay; format: cell-based; conditions: L02
# Outline: (§4)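 Log-phase cells were diluted to 40,000–50,000 cells/mL in medium with 10% FBS, 2 mM glutamine and antibiotics (37 °C, 5% CO₂). They were seeded in 96-well plates and treated with a range of doses. MTT was added for 4 h, the formazan was dissolved in DMSO, and absorbance was read at 590 nm.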
# Tubulin (Homo sapiens) [13] = biological target: T2, Tubulin (Homo sapiens) (UniProt P68371+Q9H4B7+P0DPH7+P68366+Q13509+Q71U36+P04350+Q3ZCM7+P07437+P68363+Q9BQE3+Q6PEY2+Q13885+Q9BVA1+Q9BUF5); assay: Increase in polymerized tubulin level in human HepG2 cells at 0.1 to 0.5 uM after 24 hrs by Western blot analysis; format: cell-based
# Outline: (§5)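 HepG2 cells were treated at 0.1 or 0.5 μM for 24 h and washed three times in PBS. They were lysed on ice for 30 min in 20 mM Tris-HCl pH 6.8, 1 mM MgCl₂, 2 mM EGTA, 1 mM PMSF, 1 mM orthovanadate, 0.5% NP-40 and protease inhibitor. Tubulin was immunoblotted with α-tubulin antibody and HRP secondary, with chemiluminescent detection.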
# K562 = assay: Cytotoxicity against human K562 cells by MTT assay; format: functional, cell-based; outline: as §4
# Tubulin (Sus scrofa) [14] = biological target: T1, Tubulin (Sus scrofa); assay: Induction of purified pig brain tubulin depolymerization at 5 to 20 uM measured every 30 seconds by spectrophotometry; outline: as §2
# Tubulin (Sus scrofa) [15] = biological target: T1, Tubulin (Sus scrofa); assay: Stabilization of purified pig brain tubulin polymerization at 10 uM measured every 30 seconds by spectrophotometry; outline: as §2
# HepG2 [16] = assay: Effect on microtubule network in human HepG2 cells assessed as abnormal mitotic spindles at 1 uM after 24 hrs by propidium iodide-FITC-based staining method; format: cell-based; outline: as §3
# HepG2 [17] = assay: Antitumor activity against human HepG2 cells xenografted in Balb/C mouse assessed as tumor volume T/C ratio at 10 mg/kg administered every 2 days for 3 weeks measured on day 20 relative to control
# Tubulin (Homo sapiens) [18] = biological target: T2, Tubulin (Homo sapiens); assay: Decrease in unassembled tubulin level in human HepG2 cells at 0.1 to 0.5 uM after 24 hrs by Western blot analysis; format: cell-based; outline: as §5
# HepG2 [19] = assay: Cell cycle arrest in human HepG2 cells assessed as accumulation at G2/M phase at 1 uM after 24 hrs by flow cytometry (reference value: 17.07 %); format: functional
# HepG2 [20] = assay: Antitumor activity against human HepG2 cells xenografted in Balb/C mouse assessed as tumor volume T/C ratio at 5 mg/kg administered every 2 days for 3 weeks measured on day 20 relative to control
# A-375 = assay: Cytotoxicity against human A375 cells by MTT assay; format: functional, cell-based; outline: as §4
# Tubulin (Sus scrofa) [21] = biological target: T1, Tubulin (Sus scrofa); assay: Stabilization of purified pig brain tubulin polymerization measured every 30 seconds by spectrophotometry; outline: as §2
# HepG2 [22] = assay: Cytotoxicity against human HepG2 cells by MTT assay; format: functional, cell-based; outline: as §4
# HepG2 [23] = assay: Antitumor activity against human HepG2 cells xenografted in Balb/C mouse assessed as tumor growth inhibition rate at 5 mg/kg administered every 2 days for 3 weeks measured on day 20; format: functional; conditions: read-out: TGI; outline: as §1
# Mus musculus [24] = assay: Toxicity in human HepG2 cells xenografted Balb/C mouse assessed as behaviour changes at 2.5 to 10 mg/kg administered every 2 days for 3 weeks; format: organism-based; parameters: dose 2.5-10 mg/kg; conditions: in vivo
# Outline: (§6)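 Female Balb/C and nude mice (5–6 weeks) carried right-flank HepG2 xenografts (5 × 10⁶ cells). From ~100 mm³ tumor volume they were dosed at 2.5–10 mg/kg every two days for three weeks, six per group, with saline controls. Toxicity signs and mortality were checked daily. Body weight was measured every two days; feeding and behavior were observed.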
# HepG2 [25] = assay: Induction of microtubule polymerization in human HepG2 cells at 1 uM after 24 hrs by propidium iodide-FITC-based staining method
# HepG2 [26] = assay: Antitumor activity against human HepG2 cells xenografted in Balb/C mouse assessed as tumor volume T/C ratio at 2.5 mg/kg administered every 2 days for 3 weeks measured on day 20 relative to control
# HepG2 [27] = assay: Cell cycle arrest in human HepG2 cells assessed as accumulation at G2/M phase at 0.2 uM after 24 hrs by flow cytometry (reference value: 17.07 %); format: functional
# Mus musculus [28] = assay: Toxicity in human HepG2 cells xenografted Balb/C mouse assessed as weight loss at 2.5 to 10 mg/kg administered every 2 days for 3 weeks; format: organism-based; parameters: dose 2.5-10 mg/kg; conditions: in vivo; outline: as §6
# HepG2 [29] = assay: Antitumor activity against human HepG2 cells xenografted in Balb/C mouse assessed as tumor growth inhibition rate at 2.5 mg/kg administered every 2 days for 3 weeks measured on day 20; format: functional; conditions: read-out: TGI; outline: as §1
# Mus musculus [30] = assay: Toxicity in human HepG2 cells xenografted Balb/C mouse assessed as feeding at 2.5 to 10 mg/kg administered every 2 days for 3 weeks; format: organism-based; parameters: dose 2.5-10 mg/kg; conditions: in vivo; outline: as §6
# HepG2 [31] = assay: Antitumor activity against human HepG2 cells xenografted in Balb/C mouse assessed as tumor growth inhibition rate at 10 mg/kg administered every 2 days for 3 weeks measured on day 20; format: functional; conditions: read-out: TGI; outline: as §1
# HepG2 [32] = assay: Antitumor activity against human HepG2 cells xenografted in Balb/C mouse assessed as tumor growth inhibition rate compound administered every 2 days for 3 weeks measured on day 20; format: functional, cell-based; outline: as §1
# [33] = Ratio of taxol IC50 to compound IC50 for mouse C26 cells by MTT assay; format: functional
# HepG2 [34] = assay: Cell cycle arrest in human HepG2 cells assessed as accumulation at G2/M phase at after 24 hrs by flow cytometry; format: functional, cell-based
# T1 sequence (P02550 whole entry, looked up): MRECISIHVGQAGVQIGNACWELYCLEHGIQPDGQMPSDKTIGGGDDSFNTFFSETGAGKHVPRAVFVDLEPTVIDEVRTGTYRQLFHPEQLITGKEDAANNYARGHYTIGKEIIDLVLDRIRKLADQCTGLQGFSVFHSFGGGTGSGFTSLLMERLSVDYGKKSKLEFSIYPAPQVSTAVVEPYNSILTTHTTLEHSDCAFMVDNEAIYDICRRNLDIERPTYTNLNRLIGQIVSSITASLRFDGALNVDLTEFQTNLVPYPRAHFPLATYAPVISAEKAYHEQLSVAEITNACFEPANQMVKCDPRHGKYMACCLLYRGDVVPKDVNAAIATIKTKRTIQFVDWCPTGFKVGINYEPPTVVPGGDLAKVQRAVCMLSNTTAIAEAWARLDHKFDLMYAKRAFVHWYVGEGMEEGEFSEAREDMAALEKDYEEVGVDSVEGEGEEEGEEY
# T1 sequence (P02554 whole entry, looked up): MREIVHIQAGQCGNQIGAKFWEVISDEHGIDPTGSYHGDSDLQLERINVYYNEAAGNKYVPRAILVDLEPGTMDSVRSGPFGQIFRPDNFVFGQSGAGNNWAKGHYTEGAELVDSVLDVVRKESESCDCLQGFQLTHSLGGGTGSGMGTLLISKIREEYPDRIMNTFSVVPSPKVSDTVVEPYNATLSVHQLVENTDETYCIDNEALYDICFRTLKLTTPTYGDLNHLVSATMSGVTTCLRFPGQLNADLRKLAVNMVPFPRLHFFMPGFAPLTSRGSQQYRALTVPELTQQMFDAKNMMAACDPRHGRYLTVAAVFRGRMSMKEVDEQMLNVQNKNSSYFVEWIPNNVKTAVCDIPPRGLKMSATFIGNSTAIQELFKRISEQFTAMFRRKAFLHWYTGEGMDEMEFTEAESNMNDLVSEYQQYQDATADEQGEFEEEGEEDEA
smiles,measurement,setting,value
CC(=O)O[C@H]1C(=O)[C@@]2(C)[C@H]([C@H](OC(=O)c3ccccc3)[C@]3(O)C[C@H](OC(=O)[C@H](O)[C@@H](NC(=O)c4ccccc4)c4ccccc4)C(C)=C1C3(C)C)[C@]1(OC(C)=O)CO[C@@H]1C[C@@H]2O [PACLITAXEL],IC50,[1],6900 nM
same,inhibition in vivo at 5 mg/kg,HepG2 [2],59.1%
same,IC50,[3],100 nM
same,IC50,A2780,8250 nM
same,IC50,NCI-H358,10 nM
same,IC50,MCF7,660 nM
same,IC50,[4],5300 nM
same,IC50,DU-145,30 nM
same,Activity,Tubulin (Sus scrofa) [5],23.8%
same,IC50,HT-29,450 nM
same,IC50,[6],24000 nM
same,IC50,PC-3,140 nM
same,IC50,HCT-8,13300 nM
same,Activity,Tubulin (Sus scrofa) [7],6.3%
same,T/C at 5 mg/kg,HepG2 [8],32.4%
same,IC50,SK-HEP1,240 nM
same,IC50,Bel-7402,> 2000 nM
same,IC50,[9],1050 nM
same,IC50,HCT-15,120 nM
same,IC50,SK-OV-3,100 nM
COc1cc2c(c(OC)c1OC)-c1ccc(OC)c(=O)cc1[C@@H](NC(C)=O)CC2 [COLCHICINE],IC50,[1],3120 nM
same,IC50,[3],90 nM
same,IC50,A2780,> 20000 nM
same,IC50,NCI-H358,20 nM
same,IC50,MCF7,290 nM
same,IC50,[4],80000 nM
same,IC50,DU-145,300 nM
same,IC50,[10],20 nM
same,IC50,HT-29,20 nM
same,IC50,[6],27000 nM
same,IC50,PC-3,40 nM
same,IC50,HCT-8,11800 nM
same,IC50,SK-HEP1,170 nM
same,IC50,Bel-7402,1310 nM
same,IC50,[9],1720 nM
same,IC50,HCT-15,80 nM
same,IC50,SK-OV-3,120 nM
CCC(=O)Oc1cc(/C=C/C(=O)c2ccc(OC)c3c2OC(C)(C)C=C3)ccc1OC,IC50,[1],160 nM
same,Activity,HepG2 [11],Active
same,IC50,[12],> 10000 nM
same,Activity,Tubulin (Homo sapiens) [13],Active
same,IC50,K562,160 nM
same,Activity,Tubulin (Sus scrofa) [14],inactive
same,IC50,[3],100 nM
same,IC50,A2780,1330 nM
same,Activity,Tubulin (Sus scrofa) [15],16.3%
same,Activity,HepG2 [16],Active
same,IC50,NCI-H358,150 nM
same,T/C at 10 mg/kg,HepG2 [17],33.9%
same,IC50,MCF7,190 nM
same,Activity,Tubulin (Homo sapiens) [18],Active
same,Activity,HepG2 [19],76.02%
same,T/C at 5 mg/kg,HepG2 [20],32.4%
same,IC50,[4],22300 nM
same,IC50,A-375,240 nM
same,Activity,Tubulin (Sus scrofa) [21],Dose-dependent effect
same,IC50,DU-145,190 nM
same,IC50,HepG2 [22],90 nM
same,inhibition in vivo at 5 mg/kg,HepG2 [23],57.6%
same,IC50,[10],220 nM
same,Activity,Tubulin (Sus scrofa) [5],32%
same,IC50,HT-29,200 nM
same,Activity,Mus musculus [24],Non-toxic
same,IC50,[6],4050 nM
same,Activity,HepG2 [25],Active
same,T/C at 2.5 mg/kg,HepG2 [26],34.9%
same,Activity,HepG2 [27],67.76%
same,IC50,PC-3,90 nM
same,Activity,Mus musculus [28],Non-toxic
same,IC50,HCT-8,1690 nM
same,Activity,Tubulin (Sus scrofa) [7],10%
same,IC50,SK-HEP1,320 nM
same,IC50,Bel-7402,400 nM
same,inhibition in vivo at 2.5 mg/kg,HepG2 [29],54.3%
same,Activity,Mus musculus [30],Non-toxic
same,IC50,[9],310 nM
same,inhibition in vivo at 10 mg/kg,HepG2 [31],69.7%
same,IC50,HCT-15,100 nM
same,TGI,HepG2 [32],Dose-dependent effect
same,Ratio IC50,[33],3
same,Activity,HepG2 [34],Dose-dependent effect
same,IC50,SK-OV-3,350 nM
